Experiments:
[1] = Phytotoxicity against Zea mays (maize) assessed as inhibition of root length at 0.05 mg/L and at 25 degC/20 degC day/night temperature 14 hr photoperiod for 3 days; assay type: organism-based; settings: in vivo
Outline: (§1)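 Maize seeds were surface-sterilized in 3% H2O2 for 10 min and germinated on moist filter paper at 27 °C in the dark. Seedlings were exposed to (rac)-, (S)- or (R)-DCPP in sterile deionized water (0–1.0 mg L-1), with solutions renewed daily, at 80% relative humidity and repositioned daily. Fresh weight, root length and shoot height were compared with the water control after 3 days.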

[2] = Phytotoxicity against Zea mays (maize) assessed as inhibition of fresh weight at 0.05 mg/L and at 25 degC/20 degC day/night temperature 14 hr photoperiod for 3 days; assay type: organism-based; settings: in vivo; outline: as §1
[3] = Phytotoxicity against Zea mays (maize) assessed as inhibition of shoot height at 0.02 mg/L and at 25 degC/20 degC day/night temperature 14 hr photoperiod for 3 days; assay type: organism-based; settings: in vivo; outline: as §1
[4] = Phytotoxicity against Zea mays (maize) assessed as inhibition of root length at 0.02 mg/L and at 25 degC/20 degC day/night temperature 14 hr photoperiod for 3 days; assay type: organism-based; settings: in vivo; outline: as §1
[5] = Phytotoxicity against Zea mays (maize) assessed as inhibition of fresh weight at 0.02 mg/L and at 25 degC/20 degC day/night temperature 14 hr photoperiod for 3 days; assay type: organism-based; settings: in vivo; outline: as §1
Zea mays [6] = assay: Induction of hydroxyl radical production in Zea mays (maize) root assessed as PBN adducts formation at 1 mg/L measured after 3 days by EPR analysis; assay type: organism-based; settings: in vivo, 72 h
Outline: (§2)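 Roots of maize exposed for 3 days were rinsed in ice-cold 0.1 M CaCl2. Under nitrogen, 0.5 g was homogenized with 1.0 mL of fresh 100 mM PBN in DMSO, incubated 37 °C for 15 min, and centrifuged 4500 rpm, 3 min, 4 °C. Signal expressed relative to control.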

Zea mays [7] = assay: Induction of hydroxyl radical production in Zea mays (maize) root assessed as ROS adducts formation at 1 mg/L measured after 3 days by EPR analysis; assay type: organism-based; settings: in vivo, 72 h; outline: as §2
Zea mays [8] = assay: Induction of POD activity in Zea mays (maize) root at 0.1 mg/L measured after 3 days; assay type: organism-based; settings: in vivo, 72 h
Outline: (§3)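 Maize roots after 3 days' exposure to DCPP enantiomers (0–1.0 mg L-1, test solutions renewed daily). Fresh roots (1.0 g) homogenized on ice in 0.05 M sodium phosphate buffer pH 7.8 with 1% (w/v) polyvinylpyrrolidone, then centrifuged 10 000 rpm, 10 min, 4 °C. The supernatant was used for enzyme assays, with protein by Bradford (BSA standard). Mean ± SEM of three replicate cultures.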

[9] = Phytotoxicity against Zea mays (maize) assessed as inhibition of shoot height at 1 mg/L and at 25 degC/20 degC day/night temperature 14 hr photoperiod for 3 days; assay type: organism-based; settings: in vivo; outline: as §1
Zea mays [10] = assay: Induction of SOD activity in Zea mays (maize) root at 0.02 mg/L measured after 3 days; assay type: organism-based; settings: in vivo, 72 h; outline: as §3
[11] = Phytotoxicity against Zea mays (maize) assessed as inhibition of root length at 1 mg/L and at 25 degC/20 degC day/night temperature 14 hr photoperiod for 3 days; assay type: organism-based; settings: in vivo; outline: as §1
[12] = Phytotoxicity against Zea mays (maize) assessed as inhibition of fresh weight at 1 mg/L and at 25 degC/20 degC day/night temperature 14 hr photoperiod for 3 days; assay type: organism-based; settings: in vivo; outline: as §1
[13] = Phytotoxicity against Zea mays (maize) assessed as inhibition of shoot height at 0.5 mg/L and at 25 degC/20 degC day/night temperature 14 hr photoperiod for 3 days; assay type: organism-based; settings: in vivo; outline: as §1
[14] = Phytotoxicity against Zea mays (maize) assessed as inhibition of root length at 0.5 mg/L and at 25 degC/20 degC day/night temperature 14 hr photoperiod for 3 days; assay type: organism-based; settings: in vivo; outline: as §1
[15] = Phytotoxicity against Zea mays (maize) assessed as inhibition of fresh weight at 0.5 mg/L and at 25 degC/20 degC day/night temperature 14 hr photoperiod for 3 days; assay type: organism-based; settings: in vivo; outline: as §1
[16] = Phytotoxicity against Zea mays (maize) assessed as inhibition of shoot height at 0.1 mg/L and at 25 degC/20 degC day/night temperature 14 hr photoperiod for 3 days; assay type: organism-based; settings: in vivo; outline: as §1
[17] = Phytotoxicity against Zea mays (maize) assessed as inhibition of root length at 0.1 mg/L and at 25 degC/20 degC day/night temperature 14 hr photoperiod for 3 days; assay type: organism-based; settings: in vivo; outline: as §1
[18] = Phytotoxicity against Zea mays (maize) assessed as inhibition of fresh weight at 0.1 mg/L and at 25 degC/20 degC day/night temperature 14 hr photoperiod for 3 days; assay type: organism-based; settings: in vivo; outline: as §1
[19] = Phytotoxicity against Zea mays (maize) assessed as inhibition of shoot height at 0.05 mg/L and at 25 degC/20 degC day/night temperature 14 hr photoperiod for 3 days; assay type: organism-based; settings: in vivo; outline: as §1
[20] = Phytotoxicity against Zea mays (maize) assessed as inhibition of seed germination at 1 mg/L and at 27 degC in the dark for 3 days; settings: in vivo
[21] = Phytotoxicity against Zea mays (maize) assessed as inhibition of seed germination at 0.5 mg/L and at 27 degC in the dark for 3 days; settings: in vivo
[22] = Phytotoxicity against Zea mays (maize) assessed as inhibition of seed germination at 0.1 mg/L and at 27 degC in the dark for 3 days; settings: in vivo
[23] = Phytotoxicity against Zea mays (maize) assessed as inhibition of seed germination at 0.05 mg/L and at 27 degC in the dark for 3 days; settings: in vivo
[24] = Phytotoxicity against Zea mays (maize) assessed as inhibition of seed germination at 0.02 mg/L and at 27 degC in the dark for 3 days; settings: in vivo
Zea mays [25] = assay: Induction of POD activity in Zea mays (maize) root at 0.05 mg/L measured after 3 days; assay type: organism-based; settings: in vivo, 72 h; outline: as §3
Zea mays [26] = assay: Induction of POD activity in Zea mays (maize) root at 0.02 mg/L measured after 3 days; assay type: organism-based; settings: in vivo, 72 h; outline: as §3

C[C@H](Oc1ccc(Cl)cc1Cl)C(=O)O [(S)-DICHLORPROP]
inhibition at 72 h, 0.05 mg/L [1]: 17.3%
inhibition at 72 h, 0.05 mg/L [2]: 2.94%
inhibition at 72 h, 0.02 mg/L [3]: 2.06%
inhibition at 72 h, 0.02 mg/L [4]: 11.4%
inhibition at 72 h, 0.02 mg/L [5]: 2.12%
Activity (Zea mays [6]): Toxic
Activity (Zea mays [7]): Toxic
Activity (Zea mays [8]): Toxic
inhibition at 72 h, 1 mg/L [9]: 30.6%
Activity (Zea mays [10]): Non-toxic
inhibition at 72 h, 1 mg/L [11]: 39.9%
inhibition at 72 h, 1 mg/L [12]: 38.1%
inhibition at 72 h, 0.5 mg/L [13]: 15.9%
inhibition at 72 h, 0.5 mg/L [14]: 34.9%
inhibition at 72 h, 0.5 mg/L [15]: 30.2%
inhibition at 72 h, 0.1 mg/L [16]: 6.28%
inhibition at 72 h, 0.1 mg/L [17]: 22.7%
inhibition at 72 h, 0.1 mg/L [18]: 9.5%
inhibition at 72 h, 0.05 mg/L [19]: 3.12%
inhibition at 72 h, 1 mg/L [20]: 21.9%
inhibition at 72 h, 0.5 mg/L [21]: 11.4%
inhibition at 72 h, 0.1 mg/L [22]: 9.67%
inhibition at 72 h, 0.05 mg/L [23]: 4.75%
inhibition at 72 h, 0.02 mg/L [24]: 2.1%

CC(Oc1ccc(Cl)cc1Cl)C(=O)O (racemic) [RAC-DICHLORPROP]
inhibition at 72 h, 0.05 mg/L [1]: 19.3%
inhibition at 72 h, 0.05 mg/L [2]: 4.28%
inhibition at 72 h, 0.02 mg/L [3]: 2.14%
inhibition at 72 h, 0.02 mg/L [4]: 12.7%
inhibition at 72 h, 0.02 mg/L [5]: 2.75%
Activity (Zea mays [6]): Toxic
Activity (Zea mays [7]): Toxic
Activity (Zea mays [25]): Toxic
inhibition at 72 h, 1 mg/L [9]: 31.1%
Activity (Zea mays [10]): Non-toxic
inhibition at 72 h, 1 mg/L [11]: 40.1%
inhibition at 72 h, 1 mg/L [12]: 39.7%
inhibition at 72 h, 0.5 mg/L [13]: 17.6%
inhibition at 72 h, 0.5 mg/L [14]: 36.7%
inhibition at 72 h, 0.5 mg/L [15]: 31.3%
inhibition at 72 h, 0.1 mg/L [16]: 7.9%
inhibition at 72 h, 0.1 mg/L [17]: 24.5%
inhibition at 72 h, 0.1 mg/L [18]: 10%
inhibition at 72 h, 0.05 mg/L [19]: 4.02%
inhibition at 72 h, 1 mg/L [20]: 31.7%
inhibition at 72 h, 0.5 mg/L [21]: 21.4%
inhibition at 72 h, 0.1 mg/L [22]: 12.2%
inhibition at 72 h, 0.05 mg/L [23]: 8.38%
inhibition at 72 h, 0.02 mg/L [24]: 3.57%

C[C@@H](Oc1ccc(Cl)cc1Cl)C(=O)O [(R)-DICHLORPROP]
inhibition at 72 h, 0.05 mg/L [1]: 23.5%
inhibition at 72 h, 0.05 mg/L [2]: 14.8%
inhibition at 72 h, 0.02 mg/L [3]: 3.52%
inhibition at 72 h, 0.02 mg/L [4]: 14.3%
inhibition at 72 h, 0.02 mg/L [5]: 5.76%
Activity (Zea mays [6]): Toxic
Activity (Zea mays [7]): Toxic
Activity (Zea mays [26]): Toxic
inhibition at 72 h, 1 mg/L [9]: 36.7%
Activity (Zea mays [10]): Toxic
inhibition at 72 h, 1 mg/L [11]: 42%
inhibition at 72 h, 1 mg/L [12]: 42.7%
inhibition at 72 h, 0.5 mg/L [13]: 20.7%
inhibition at 72 h, 0.5 mg/L [14]: 38.4%
inhibition at 72 h, 0.5 mg/L [15]: 36.7%
inhibition at 72 h, 0.1 mg/L [16]: 8.61%
inhibition at 72 h, 0.1 mg/L [17]: 26.6%
inhibition at 72 h, 0.1 mg/L [18]: 24.6%
inhibition at 72 h, 0.05 mg/L [19]: 5.27%
inhibition at 72 h, 1 mg/L [20]: 41.4%
inhibition at 72 h, 0.5 mg/L [21]: 34.9%
inhibition at 72 h, 0.1 mg/L [22]: 16.1%
inhibition at 72 h, 0.05 mg/L [23]: 10.7%
inhibition at 72 h, 0.02 mg/L [24]: 6.64%
